# Source: ChEMBL document CHEMBL1800056, “Discovery of 2-(6-{[(6-fluoroquinolin-2-yl)methyl]amino}bicyclo[3.1.0]hex-3-yl)-N-hydroxypyrimidine-5-carboxamide (CHR-3996), a class I selective orally active histone deacetylase inhibitor” (J Med Chem, 2010)
# The source made the active and inactive calls. No cut-off for these calls is given here.
# Columns and labels:
# [1] = biological target: Histone deacetylase 3 (Homo sapiens, UniProt O15379); test: Inhibition of human recombinant HDAC3 using fluor de Lys as substrate by fluorometric analysis
# [2] = Aqueous solubility of the compound in PBS at pH 5.5; format: physicochemical
# [3] = tested on: COR-L23; test: Ratio of GI50 for SAHA to compound for doxorubicin-resistant human COR-L23 cells after 72 hrs by WST-1 assay; format: functional
# Outline: (§1)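 Cells seeded at (1-5) × 10³/well in serum-containing medium and grown 24 h at 37 °C, 5% CO₂. They were then exposed for 72 h to HDAC inhibitor (0.6-10000 nM), with SAHA run alongside in the same panel. WST-1 was added for the final 4 h and read at 450 nm (650 nm reference). GI50 taken as 50% inhibition of the vehicle response, n = 6.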
# [4] = tested on: DU-145; test: Ratio of GI50 for SAHA to compound for human DU145 cells after 72 hrs by WST-1 assay; format: functional; outline: as §1
# [5] = tested on: PC-3; test: Ratio of GI50 for SAHA to compound for human PC3 cells after 72 hrs by WST-1 assay; format: functional; outline: as §1
# [6] = tested on: HepG2; test: Ratio of GI50 for SAHA to compound for human HepG2 cells after 72 hrs by WST-1 assay; format: functional; outline: as §1
# [7] = tested on: MOLT-4; test: Ratio of GI50 for SAHA to compound for human MOLT4 cells after 72 hrs by WST-1 assay; format: functional; outline: as §1
# [8] = tested on: HCT-116; test: Ratio of GI50 for SAHA to compound for human HCT116 cells after 72 hrs by WST-1 assay; format: functional; outline: as §1
# [9] = tested on: COR-L23; test: Ratio of GI50 for SAHA to compound for human COR-L23 cells after 72 hrs by WST-1 assay; format: functional; outline: as §1
# [10] = tested on: U-937; test: Antiproliferative activity against human U937 cells after 72 hrs by WST-1 assay; format: functional; settings: Homo sapiens, U-937, 72 h
# Outline: (§2)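 Cells seeded at (1-5) × 10³/well in serum-containing medium for 24 h at 37 °C, 5% CO₂. Inhibitor added at 0.6-10000 nM for 72 h, with WST-1 pulse over the final 4 h. Formazan read at 450 nm (reference 650 nm). Expressed as % inhibition of vehicle response; GI50 is the concentration inhibiting 50% of vehicle response; n = 6 replicates.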
# [11] = tested on: HCT-116; test: Antitumor activity against human HCT116 cells xenografted in BALB/c mouse assessed as suppression of tumor growth at 50 mg/kg, po administered QD for 14 days; format: functional, organism-based; parameters: dose 50 mg/kg
# Outline: (§3)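 HCT116 xenografts in female nude BALB/c mice, run at EpiStem. Oral daily dosing for 14 days in 5% DMSO-saline at 50 or 75 mg/kg. Tumor volume measured relative to start; drug concentrations in tumor and plasma measured.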
# [12] = tested on: LoVo; test: Antitumor activity against human LoVo cells xenografted in nude BALB/c mouse assessed as reduction in tumor volume at 50 mg/kg, po administered QD for 19 days; format: functional, organism-based; parameters: dose 50 mg/kg
# Outline: (§4)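 LoVo colorectal xenograft grown subcutaneously in female BALB/c nude mice, run at EpiStem. Compound given orally daily at 25 or 50 mg/kg; tumor volume followed.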
# [13] = tested on: HuT78; test: Ratio of GI50 for SAHA to compound for human HUT78 cells after 72 hrs by WST-1 assay; format: functional; outline: as §1
# [14] = tested on: Rattus norvegicus; test: AUC (0 to t) in rat at 1 mg/kg, iv; format: ADME, organism-based, Plasma; parameters: dose 1 mg/kg, route intravenous; settings: in vivo
# Outline: (§5)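 Rat single dose, iv 1 mg/kg or po 10 mg/kg, both in 1% DMSO-HPβC (11.25% w/v). AUC0-t in ng h/mL, clearance in (mL/min)/kg, t1/2 in h, F in %.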
# [15] = tested on: MIA PaCa-2; test: Ratio of GI50 for SAHA to compound for human MIAPaCa2 cells after 72 hrs by WST-1 assay; format: functional; outline: as §1
# [16] = Aqueous solubility of the compound in PBS at pH 7.4; format: physicochemical
# [17] = Half life in rat at 10 mg/kg, po; format: ADME, organism-based; parameters: dose 10 mg/kg, route oral; settings: in vivo; outline: as §5
# [18] = tested on: Rattus norvegicus; test: AUC (0 to t) in rat at 10 mg/kg, po; format: ADME, organism-based, Plasma; parameters: dose 10 mg/kg, route oral; settings: in vivo; outline: as §5
# [19] = Drug level in tumor of BALB/c mouse at 50 mg/kg, po administered daily for 14 days; format: ADME, organism-based, Neoplasm; parameters: dose 50 mg/kg, route oral; settings: read-out: Drug uptake; outline: as §3
# [20] = tested on: A549; test: Ratio of GI50 for SAHA to compound for human A549 cells after 72 hrs by WST-1 assay; format: functional; outline: as §1
# [21] = Antiproliferative activity against human […] cells after 72 hrs by WST-1 assay; format: functional; settings: Homo sapiens, MCR5-SV2, 72 h; outline: as §2
# [22] = Clearance in rat at 1 mg/kg, iv; format: ADME, organism-based; parameters: dose 1 mg/kg, route intravenous; settings: in vivo; outline: as §5
# [23] = tested on: U-937; test: Ratio of GI50 for SAHA to compound for human U937 cells after 72 hrs by WST-1 assay; format: functional; outline: as §1
# [24] = Clearance in human liver microsomes assessed as compound remaining after 30 mins; format: ADME, Microsome; settings: read-out: Activity
# [25] = tested on: PC-3; test: Antiproliferative activity against human PC3 cells after 72 hrs by WST-1 assay; format: functional; settings: PC-3, 72 h; outline: as §2
# [26] = tested on: A2780; test: Ratio of GI50 for SAHA to compound for human A2780 cells after 72 hrs by WST-1 assay; format: functional; outline: as §1
# [27] = tested on: LoVo; test: Antitumor activity against human LoVo cells xenografted in nude BALB/c mouse assessed as reduction in tumor volume at 25 mg/kg, po administered QD for 19 days; format: functional, organism-based; parameters: dose 25 mg/kg; outline: as §4
# [28] = tested on: Rattus norvegicus; test: Oral bioavailability in rat at 10 mg/kg; format: ADME, organism-based; settings: in vivo; outline: as §5
# [29] = Drug level in tumor of BALB/c mouse at 75 mg/kg, po administered daily for 14 days; format: ADME, organism-based, Neoplasm; parameters: dose 75 mg/kg, route oral; settings: read-out: Drug uptake; outline: as §3
# [30] = tested on: Mus musculus; test: In-vivo inhibition of HDAC1 in human HCT116 cells xenografted CrTac:NCr-Fox1 nude mouse assessed as histone acetylation at 50 mg/kg, po administered daily for 16 days measured after hrs by Western blot analysis relative to control; format: functional, organism-based; parameters: dose 50 mg/kg; settings: HCT-116
# Outline: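 Female CrTac:NCr-Fox1(nu) mice, 6-8 weeks old, bearing bilateral sc HCT116 tumors (2 million cells). Daily oral 50 mg/kg in 10% DMSO-saline from day 6 (tumors ~5 mm) to day 16; vehicle controls. Tumor lysates taken 0.5, 1.0 and 4 h after the last dose. Western blot for acetylated histone H3 or α-tubulin, normalized to GAPDH.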
# [31] = Ratio of drug level in spleen to plasma of CrTac:NCr-Fox1(nu) athymic mouse at 50 mg/kg, po administered daily for 16 days; format: ADME, organism-based; parameters: dose 50 mg/kg, route oral
# Outline: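 Female CrTac:NCr-Fox1(nu) athymic mice, 6-8 weeks old, inoculated bilaterally sc with 2 million HCT116 colon carcinoma cells. Dosing at 50 mg/kg po daily in 10% DMSO-saline started on day 6 (tumors approx. 5 mm diameter). Controls received vehicle alone. On day 16, plasma, spleen and tumor were collected and frozen for PK assays of drug levels.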
# [32] = tested on: Mus musculus; test: Toxicity in human HCT116 cells xenografted CrTac:NCr-Fox1 nude mouse at 50 mg/kg, po administered daily for 16 days; format: organism-based, HCT-116; parameters: dose 50 mg/kg, route oral; settings: in vivo, 384 h
# Outline: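 Female CrTac:NCr-Fox1(nu) athymic mice, 6-8 weeks old, given bilateral sc HCT116 implants (2 million cells). Oral dosing at 50 mg/kg in 10% DMSO-saline, once daily from day 6 (tumors ~5 mm mean diameter) until day 16. Controls received vehicle. Tumor size and body weight recorded three times weekly.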
# Histone deacetylase 3, sequence (O15379 whole entry): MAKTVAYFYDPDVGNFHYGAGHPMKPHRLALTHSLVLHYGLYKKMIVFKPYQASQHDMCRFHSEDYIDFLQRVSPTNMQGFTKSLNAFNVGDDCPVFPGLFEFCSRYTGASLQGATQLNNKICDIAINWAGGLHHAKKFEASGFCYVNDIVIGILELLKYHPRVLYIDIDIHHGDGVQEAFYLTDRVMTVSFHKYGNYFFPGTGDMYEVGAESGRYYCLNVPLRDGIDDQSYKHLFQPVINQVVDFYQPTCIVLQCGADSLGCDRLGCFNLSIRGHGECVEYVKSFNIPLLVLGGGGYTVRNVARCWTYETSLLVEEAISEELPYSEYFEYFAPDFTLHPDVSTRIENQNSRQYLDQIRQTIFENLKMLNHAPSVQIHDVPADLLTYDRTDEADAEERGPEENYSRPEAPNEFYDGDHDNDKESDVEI
smiles,measurement,setting,value
O=C(NO)c1cnc(N2C[C@@H]3[C@H](C2)[C@H]3NCc2ccc3cc(F)ccc3n2)nc1 [NANATINOSTAT],IC50,[1],7 nM
same,solubility,[2],3 µg/mL
same,RatioGI50,[3],5
same,RatioGI50,[4],21.9
same,RatioGI50,[5],12.5
same,RatioGI50,[6],20
same,RatioGI50,[7],21.6
same,RatioGI50,[8],10.3
same,RatioGI50,[9],10.5
same,GI50,[10],52 nM
same,Activity,[11],Active
same,Activity,[12],Active
same,RatioGI50,[13],9.5
same,AUCt,[14],124 ng·h/mL
same,RatioGI50,[15],12.5
same,solubility,[16],1 µg/mL
same,half-life,[17],5.2 h
same,AUCt,[18],102 ng·h/mL
same,concentration at 336 h,[19],133 ng/mL
same,RatioGI50,[20],22.8
same,GI50,[21],110 nM
same,clearance,[22],134 mL/min/kg
same,RatioGI50,[23],8.7
same,remaining at 0.5 h,[24],21%
same,GI50,[25],160 nM
same,RatioGI50,[26],15
same,Activity,[27],Active
same,F,[28],27%
O=C(NO)c1cnc(N2C[C@@H]3[C@H](C2)[C@H]3NCc2ccc(Cl)cc2)nc1,IC50,[1],10 nM
same,concentration at 336 h,[29],28 ng/mL
same,GI50,[10],120 nM
same,inhibition,[30],Active
same,Kp at 384 h,[31],4
same,Activity,[32],Non-toxic
same,remaining at 0.5 h,[24],38%
same,GI50,[25],260 nM
